Test results taken from ChEMBL document CHEMBL2034843, “3α-Hydroxymasticadienonic acid as an antiproliferative agent that impairs mitochondrial functions” (J Nat Prod, 2012).
Active and inactive are the calls of the source. The calls are words filed in the database; no cut-off is given here.

Tests used:
Rattus norvegicus [1] = species on record: Rattus norvegicus; test: Induction of mitochondrial dysfunction in Ca2+-stimulated rat liver mitochondria assessed as decrease in mitochondrial redox level at 10 uM after 15 mins by absorption spectrophotometric analysis in presence of cyclosporin A; assay type: functional
Outline: (§1)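 Mitochondrial protein thiol oxidation assayed per Santos et al. after 15 min incubation of rat liver mitochondria (1 mg protein/mL, 20 °C, succinate/rotenone standard medium). Results as % reduced thiols, mean ± SD, four independent experiments.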

HeLa = test: Cytotoxicity against human HeLa cells after 72 hrs by trypan blue assay; assay type: functional, cell-based
Outline: (§2)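 Cells seeded at 4 × 10^4 per well, grown 24 h, then given fresh medium with a range of concentrations and kept a further 72 h at 37 °C in 5% CO2. Viability was read by trypan blue count. IC50 is the concentration giving 50% fewer cells than control cultures, as mean ± SD of at least four experiments. HeLa were grown in F-12 with 10% heat-inactivated FCS; A-431 and HepG2 in DMEM with 10% FBS.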

Rattus norvegicus [2] = species on record: Rattus norvegicus; test: Induction of mitochondrial dysfunction in rat liver mitochondria assessed as increase in colloid-osmotic swelling at 10 uM by spectrophotometric analysis in presence of 50 uM Ca2+ and ADP; assay type: functional
Outline: (§3)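 Swelling read as the 540 nm absorbance decrease in succinate-energized rat liver mitochondria (1 mg protein/mL, 20 °C, pH 7.4 sucrose/HEPES medium) with 50 μM Ca2+. Added agents where indicated: 1 μM CsA, 5 μM bongkrekic acid, 1 mM ADP, 2 μM ruthenium red, 10 μM NEM, 1 mM DTE. At least five repeats.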

Rattus norvegicus [3] = species on record: Rattus norvegicus; test: Induction of mitochondrial dysfunction in Ca2+-stimulated rat liver mitochondria assessed as decrease in mitochondrial redox level at 10 uM after 15 mins by absorption spectrophotometric analysis in presence of bongkrekic acid; assay type: functional; outline: as §1
Rattus norvegicus [4] = species on record: Rattus norvegicus; test: Induction of mitochondrial dysfunction in rat liver mitochondria assessed as decrease in mitochondrial redox level at 100 uM after 15 mins by absorption spectrophotometric analysis; assay type: functional; set-up: scale not given: the % may be the effect or the level left; outline: as §1
Rattus norvegicus [5] = species on record: Rattus norvegicus; test: Induction of mitochondrial dysfunction in Ca2+-stimulated rat liver mitochondria assessed as decrease in mitochondrial redox level at 10 uM after 15 mins by absorption spectrophotometric analysis in presence of ADP; assay type: functional; outline: as §1
Rattus norvegicus [6] = species on record: Rattus norvegicus; test: Induction of mitochondrial dysfunction in rat liver mitochondria assessed as rapid accumulation of Ca2+ at 10 uM by spectrophotometric analysis; assay type: functional
Outline: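 Rat liver mitochondria, isolated by differential centrifugation in sucrose/HEPES/EGTA buffer, were incubated at 1 mg protein/mL and 20 °C. Ca2+ content of mitochondrial pellets was measured by atomic absorption spectroscopy.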

Rattus norvegicus [7] = species on record: Rattus norvegicus; test: Induction of mitochondrial dysfunction in rat liver mitochondria assessed as decrease in membrane potential at 5 uM by spectrophotometric analysis in presence of 50 uM Ca2+; assay type: functional; conditions: TDE = time-dependent effect
Outline: (§4)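 Membrane potential (ΔΨ) derived from TPP+ distribution across the inner membrane, measured with a TPP+-selective electrode. Ca2+ 50 μM where indicated; cyclosporin A 1 μM where indicated.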

Rattus norvegicus [8] = species on record: Rattus norvegicus; test: Induction of mitochondrial dysfunction in rat liver mitochondria assessed as cytochrome c release at 100 uM after 15 mins by Western blot analysis in presence of Ca2+; assay type: functional
Outline: (§5)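 Mitochondria (1 mg protein/mL) held 15 min at 20 °C in standard succinate/rotenone medium with or without Ca2+, then centrifuged 13000g, 10 min, 4 °C. Supernatants concentrated, resolved by SDS-PAGE (15% for cyt c, 10% for AIF) and immunoblotted with mouse anti-cyt c or rabbit anti-AIF.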

Rattus norvegicus [9] = species on record: Rattus norvegicus; test: Induction of mitochondrial dysfunction in rat liver mitochondria assessed as decrease in mitochondrial redox level at 10 uM after 15 mins by absorption spectrophotometric analysis; assay type: functional; set-up: scale not given: the % may be the effect or the level left; outline: as §1
Rattus norvegicus [10] = species on record: Rattus norvegicus; test: Hepatoprotective activity in rat liver mitochondria assessed as change in mitochondrial pyridine nucleotide redox level at 100 uM after 15 mins by fluorometric analysis in presence of Ca2+
Rattus norvegicus [11] = species on record: Rattus norvegicus; test: Induction of mitochondrial bioenergetics dysfunction in ADP-stimulated rat liver mitochondria assessed as decrease in oxygen consumption at 10 to 50 uM by using clark electrode; assay type: functional
Outline: (§6)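 Isolated rat liver mitochondria (1 mg protein/mL), 20 °C, sucrose/HEPES pH 7.4 medium with 5 mM succinate plus 1.25 μM rotenone and 1 mM phosphate. O2 uptake followed with a Clark electrode; 300 μM ADP added to start state 3. RCI = V3/V4 (state 3 over state 4 rate). Five experiments.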

Rattus norvegicus [12] = species on record: Rattus norvegicus; test: Induction of mitochondrial dysfunction in rat liver mitochondria assessed as increase in colloid-osmotic swelling at 100 uM by spectrophotometric analysis in presence of 50 uM Ca2+; assay type: functional
Outline: (§7)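 Absorbance change at 540 nm of rat liver mitochondrial suspensions (1 mg protein/mL, 20 °C, succinate/rotenone energized, 250 mM sucrose, 10 mM HEPES pH 7.4, 1 mM phosphate); a fall in absorbance taken as swelling. Ca2+ at 50, 70 or 90 μM as specified, or omitted. Runs repeated at least four times.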

Rattus norvegicus [13] = species on record: Rattus norvegicus; test: Induction of mitochondrial dysfunction in rat liver mitochondria assessed as increase in colloid-osmotic swelling at 10 uM by spectrophotometric analysis in presence of 50 uM Ca2+ and AdNT; assay type: functional; outline: as §3
Rattus norvegicus [14] = species on record: Rattus norvegicus; test: Induction of mitochondrial dysfunction in Ca2+-stimulated rat liver mitochondria assessed as decrease in SH mitochondrial redox level at 10 uM after 15 mins by absorption spectrophotometric analysis in presence of dithiothreitol; assay type: functional; outline: as §1
Rattus norvegicus [15] = species on record: Rattus norvegicus; test: Induction of mitochondrial dysfunction in rat liver mitochondria assessed as increase in colloid-osmotic swelling at 10 uM by spectrophotometric analysis in presence of 50 uM Ca2+ and Ca2+ transport inhibitor ruthedium red; assay type: functional; outline: as §3
Rattus norvegicus [16] = species on record: Rattus norvegicus; test: Induction of mitochondrial dysfunction in rat liver mitochondria assessed as decrease in mitochondrial pyridine nucleotide redox level at 10 uM after 15 mins by fluorometric analysis in presence of Ca2+
A-431 = test: Cytotoxicity against human A431cells after 72 hrs by trypan blue assay; assay type: functional, cell-based; conditions: A-431, 72 h; outline: as §2
Rattus norvegicus [17] = species on record: Rattus norvegicus; test: Induction of mitochondrial dysfunction in rat liver mitochondria assessed as apoptosis inducing factor release at 100 uM after 15 mins by Western blot analysis in presence of Ca2+; assay type: functional; outline: as §5
Rattus norvegicus [18] = species on record: Rattus norvegicus; test: Induction of mitochondrial dysfunction in rat liver mitochondria assessed as decrease in membrane potential at 10 uM by spectrophotometric analysis in presence of 50 uM Ca2+; assay type: functional; conditions: TDE = time-dependent effect; outline: as §4
Rattus norvegicus [19] = species on record: Rattus norvegicus; test: Induction of mitochondrial dysfunction in rat liver mitochondria assessed as initial uptake of Ca2+ per mg protein at 100 uM measured immediately by spectrophotometric analysis; assay type: functional
Outline: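 Ca2+ movements in rat liver mitochondria (1 mg protein/mL, 20 °C, succinate/rotenone medium) exposed to 70 μM Ca2+; Ca2+ in mitochondrial pellets measured by atomic absorption spectroscopy, uptake expressed per mg protein.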

Rattus norvegicus [20] = species on record: Rattus norvegicus; test: Induction of mitochondrial dysfunction in rat liver mitochondria assessed as increase in mitochondrial swelling at 10 uM by spectrophotometric analysis in presence of 70 uM Ca2+; assay type: functional; outline: as §7
Rattus norvegicus [21] = species on record: Rattus norvegicus; test: Induction of mitochondrial bioenergetics dysfunction in rat liver mitochondria assessed as decrease in respiratory control index at 25 uM by using clark electrode; assay type: functional; outline: as §6
Rattus norvegicus [22] = species on record: Rattus norvegicus; test: Induction of mitochondrial dysfunction in rat liver mitochondria assessed as increase in colloid-osmotic swelling at 10 uM by spectrophotometric analysis in presence of 50 uM Ca2+ and dithiothreitol; assay type: functional; outline: as §3
Rattus norvegicus [23] = species on record: Rattus norvegicus; test: Induction of mitochondrial dysfunction in rat liver mitochondria assessed as decrease in mitochondrial redox level at 10 uM after 15 mins by absorption spectrophotometric analysis in presence of 50 uM Ca2+; assay type: functional; set-up: scale not given: the % may be the effect or the level left; outline: as §1
Rattus norvegicus [24] = species on record: Rattus norvegicus; test: Induction of mitochondrial dysfunction in rat liver mitochondria assessed as increase in colloid-osmotic swelling at 10 uM by spectrophotometric analysis in presence of 50 uM Ca2+ and cyclosporin A; assay type: functional; outline: as §3

C/C(=C/CC[C@H](C)[C@@H]1CC[C@]2(C)C3=CC[C@H]4C(C)(C)[C@H](O)CC[C@]4(C)[C@H]3CC[C@@]12C)C(=O)O
Activity (Rattus norvegicus [1]): inactive
IC50 (HeLa): 28.9 µM
Activity (Rattus norvegicus [2]): inactive
Activity (Rattus norvegicus [3]): Active
Activity (Rattus norvegicus [4]): 25%
Activity (Rattus norvegicus [5]): Active
Activity (Rattus norvegicus [6]): Active
Activity (Rattus norvegicus [7]): tde
Activity (Rattus norvegicus [8]): inactive
Activity (Rattus norvegicus [9]): 20%
Activity (Rattus norvegicus [10]): Active
Activity (Rattus norvegicus [11]): Active
Activity (Rattus norvegicus [12]): Active
Activity (Rattus norvegicus [13]): inactive
Activity (Rattus norvegicus [14]): inactive
Activity (Rattus norvegicus [15]): inactive
Activity (Rattus norvegicus [16]): Active
IC50 (A-431): 40 µM
Activity (Rattus norvegicus [17]): inactive
Activity (Rattus norvegicus [18]): tde
Activity (Rattus norvegicus [19]): 20 nmol
Activity (Rattus norvegicus [20]): Active
Activity (Rattus norvegicus [21]): Active
Activity (Rattus norvegicus [22]): inactive
Activity (Rattus norvegicus [23]): 50%
Activity (Rattus norvegicus [24]): inactive
